ChEMBL document CHEMBL3244412, “Benzopyrones. 14. Synthesis and antiallergic properties of some N-tetrazolylcarboxamides and related compounds” (1978)
Values after ≈ are worked out from the molar mass of the structure shown.

Assays:
[1] = Antianaphylactic activity in rat mast cells assessed as inhibition of DNP-ovalbumin-induced histamine release after 15 mins by superfusion assay; type: functional; settings: Mast cell, 0.25 h, read-out: ED50 (the source's name)
How it was run: (§1)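 Peritoneal and pleural cells from male albino rats were washed, sensitized with 1:10 rat reaginic anti-DNP-ovalbumin serum for 2 h at 37 °C, and resuspended at 1.2-1.7 × 10⁵ mast cells/mL. Compound and DNP-ovalbumin were added together and incubated for 15 min at 37 °C. Supernatant (free) and lysed-cell (residual) histamine were assayed by guinea pig ileum superfusion bioassay. Inhibition of net histamine release was used to derive EC50 from dose ranging against the reference compound.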

[2] = Antianaphylactic activity in rat mast cells assessed as inhibition of DNP-ovalbumin-induced histamine release after 15 mins by superfusion assay relative to 4-oxo-N-(5-tetrazolyl)-4H-l-benzopyran-2-carboxamide; type: functional, Mast cell; how it was run: as §1
Rattus norvegicus = experiment: Antiallergic activity in rat assessed as inhibition of DNP-ovalbumin-induced passive cutaneous anaphylaxis at 1 mg/kg, iv after 30 mins relative to control; type: functional; settings: for inhibition in vivo at 1 mg/kg: Rattus norvegicus, iv, 0.5 h
How it was run: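 Female albino rats (groups of four) were shaved and sensitized by dorsal intradermal injection of 0.1 mL diluted rat reaginic anti-DNP-ovalbumin serum, raised with Bordetella pertussis adjuvant. After 48 h they were challenged iv with 2 mg DNP-ovalbumin in 0.5 mL 1% Evans blue/saline, with the compound given iv in aqueous solution at the same time. After 30 min, skin weals were scored visually on a 5-point scale; % inhibition was taken versus vehicle controls.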

SMILES	EC50 [1] [µg/mL]	fold change (potency relative to reference compound) [2]	inhibition in vivo at 1 mg/kg (Rattus norvegicus) [%]	inhibition (INH) (Rattus norvegicus) [%]
CNc1c(C(=O)Nc2nnn[nH]2)oc2ccccc2c1=O	0.4 (≈ 1.4 µM)	0.04	100	–
O=C(O)CCNC(=O)c1cc(=O)c2ccccc2o1	> 18	<0.005	0	–
Cc1ccc2c(=O)cc(C(=O)Nc3nnn[nH]3)oc2c1.NCCO	0.16	0.75	–	80
CN1CCN(C(=O)c2cc(=O)c3ccccc3o2)CC1.Cl	> 18	<0.005	0	–
NC(=O)c1cc(=O)c2cc(N)ccc2o1	> 18	<0.005	10	–
Cc1c(C(=O)Nc2nnn[nH]2)oc2ccccc2c1=O	0.4 (≈ 1.47 µM)	1	70	–
CCOC(=O)C(=O)Nc1ccc2oc(C(=O)OCC)cc(=O)c2c1	12 (≈ 36 µM)	0.005	65	–
O=C(Nc1nnn[nH]1)c1ccc2oc(C(=O)Nc3nnn[nH]3)cc(=O)c2c1	0.55 (≈ 1.49 µM)	0.1	100	–
Cc1oc2ccc(S(=O)(=O)Nc3nnn[nH]3)cc2c(=O)c1C	> 18	<0.005	20	–
O=C(Nc1nnn[nH]1)c1cc2ccccc2c(=O)o1	> 18	<0.005	0	–
NC(=O)c1cc(=O)c2ccc(O)c(N)c2o1	> 18	<0.005	15	–
O=C(Nc1nnn[nH]1)c1cc(=O)c2cc(Cl)ccc2o1	0.75 (≈ 2.57 µM)	0.12	65	–
O=c1c(/C=N/O)coc2ccccc12	> 18	0.0006	25	–
O=C(Nc1nnn[nH]1)c1cccc2c(=O)c3ccccc3[nH]c12	0.65 (≈ 2.12 µM)	0.14	90	–
O=C(Nc1nccs1)c1cc(=O)c2ccccc2o1	> 18	<0.005	15	–
O=C(NCCO)c1ccc2oc(C(=O)NCCO)cc(=O)c2c1	> 18	<0.005	15	–
Cn1nnc(NC(=O)c2cc(=O)c3ccccc3o2)n1	–	–	25	–
O=C(Nc1nnn[nH]1)c1coc(=O)c2ccccc12	> 18	<0.005	0	–
COc1ccc2c(=O)c(-c3ccccc3)c(C(=O)Nc3nnn[nH]3)oc2c1	> 18	<0.005	25	–
O=C(Nc1nnn[nH]1)c1oc2ccccc2c(=O)c1Cl	0.8 (≈ 2.74 µM)	0.11	75	–
Cn1nnnc1NC(=O)c1cc(=O)c2ccccc2o1	> 18	<0.005	0	–
CCOC(=O)c1cc(=O)c2cc(NC(=O)Cc3nnn[nH]3)ccc2o1	11 (≈ 32 µM)	0.005	65	–
Cc1ccc2oc(C(=O)Nc3nnn[nH]3)cc(=O)c2c1	0.075 (≈ 0.277 µM)	1.2	75	–
O=C(O)CCCNC(=O)c1cc(=O)c2ccccc2o1	> 18	<0.005	0	–
O=C(Nc1nnn[nH]1)c1cc(=O)c2ccc(O)cc2o1	0.11 (≈ 0.403 µM)	0.77	65	–
